Assay results taken from ChEMBL document CHEMBL1157184, “Hymenoic acid, a novel specific inhibitor of human DNA polymerase lambda from a fungus of Hymenochaetaceae sp” (Bioorg Med Chem, 2008).
The source made the active and inactive calls. No cut-off for these calls is given here.

Tests used:
Oncorhynchus masou = test: Inhibition of fish DNA polymerase delta at 200 uM
Summary of the method: (§1)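 Compound dissolved in DMSO and sonicated 30 s, then held with each polymerase (final 0.05 U) in 50 mM Tris-HCl pH 7.5, 1 mM DTT, 50% glycerol, 0.1 mM EDTA at 0 °C for 10 min. Reaction with poly(dA)/oligo(dT)12-18 and dTTP ran 60 min at 37 °C (Taq at 74 °C). Activity relative to no-compound control; means ± SEM, four independent experiments.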

Homo sapiens = species on record: Homo sapiens; test: Inhibition of human topoisomerase type 2 at 200 uM
Summary of the method: (§2)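 Each enzyme (0.05 U) was incubated with 200 μM compound. Activity was expressed as a percentage of the activity without compound (100%). Means ± SEM of four independent experiments.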

[1] = target: T1, DNA polymerase eta (Homo sapiens) (UniProt Q9Y253); test: Inhibition of human DNA polymerase eta at 200 uM; summary of the method: as §1
T1 sequence (whole entry): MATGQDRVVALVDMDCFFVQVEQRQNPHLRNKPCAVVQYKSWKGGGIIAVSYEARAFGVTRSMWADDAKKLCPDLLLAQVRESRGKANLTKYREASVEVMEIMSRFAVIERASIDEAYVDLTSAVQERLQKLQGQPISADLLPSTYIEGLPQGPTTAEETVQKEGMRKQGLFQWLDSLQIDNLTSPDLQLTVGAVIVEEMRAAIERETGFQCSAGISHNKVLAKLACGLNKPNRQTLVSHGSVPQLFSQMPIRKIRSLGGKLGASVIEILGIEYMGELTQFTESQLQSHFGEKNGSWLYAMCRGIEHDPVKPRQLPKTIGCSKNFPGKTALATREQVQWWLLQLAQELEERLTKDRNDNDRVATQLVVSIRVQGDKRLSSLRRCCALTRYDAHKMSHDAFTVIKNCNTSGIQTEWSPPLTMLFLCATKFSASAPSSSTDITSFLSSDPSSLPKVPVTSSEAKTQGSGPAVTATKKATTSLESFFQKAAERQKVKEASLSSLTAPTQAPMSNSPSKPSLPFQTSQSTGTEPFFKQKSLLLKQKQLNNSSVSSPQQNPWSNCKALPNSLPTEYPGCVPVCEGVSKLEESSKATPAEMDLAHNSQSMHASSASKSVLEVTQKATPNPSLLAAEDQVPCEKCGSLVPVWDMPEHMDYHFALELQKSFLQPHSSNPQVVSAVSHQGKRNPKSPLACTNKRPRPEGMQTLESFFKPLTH

Bos taurus = species on record: Bos taurus; test: Inhibition of bovine deoxyribonuclease 1 at 200 uM; summary of the method: as §2
[2] = target: T2, DNA polymerase lambda (Homo sapiens) (UniProt Q9UGP5); test: Inhibition of human DNA polymerase lambda at 200 uM; summary of the method: as §1
T2 sequence (whole entry): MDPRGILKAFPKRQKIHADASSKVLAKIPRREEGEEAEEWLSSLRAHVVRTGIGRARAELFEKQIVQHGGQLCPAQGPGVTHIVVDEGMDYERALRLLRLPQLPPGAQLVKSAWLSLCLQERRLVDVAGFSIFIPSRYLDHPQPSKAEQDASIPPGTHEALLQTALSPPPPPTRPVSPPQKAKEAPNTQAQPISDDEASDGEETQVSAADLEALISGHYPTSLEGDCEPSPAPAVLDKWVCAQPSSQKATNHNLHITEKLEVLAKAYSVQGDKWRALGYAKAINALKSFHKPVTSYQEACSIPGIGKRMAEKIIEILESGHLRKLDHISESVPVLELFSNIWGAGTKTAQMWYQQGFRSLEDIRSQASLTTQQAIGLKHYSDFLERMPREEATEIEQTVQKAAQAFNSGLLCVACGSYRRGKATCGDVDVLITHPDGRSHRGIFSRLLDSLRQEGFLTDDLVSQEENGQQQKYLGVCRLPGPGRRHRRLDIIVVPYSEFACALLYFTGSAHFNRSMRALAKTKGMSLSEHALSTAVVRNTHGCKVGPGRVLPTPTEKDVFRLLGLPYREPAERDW

Activity (Oncorhynchus masou): inactive
Activity (Homo sapiens): inactive
Activity [1]: inactive
Activity (Bos taurus): inactive
Activity [2]: Active
SMILES: C/C(=C\CC[C@H](C)C(=O)O)[C@H]1CC[C@H](C(=O)O)CC1
